Values after ≈ are worked out from the molar mass of the structure shown.
Tests used:
Phosphomannomutase 2 = target: T1, Phosphomannomutase 2 (Homo sapiens, UniProt O15305); experiment: Inhibition of PMM2 (unknown origin)
T1 sequence (O15305 whole entry): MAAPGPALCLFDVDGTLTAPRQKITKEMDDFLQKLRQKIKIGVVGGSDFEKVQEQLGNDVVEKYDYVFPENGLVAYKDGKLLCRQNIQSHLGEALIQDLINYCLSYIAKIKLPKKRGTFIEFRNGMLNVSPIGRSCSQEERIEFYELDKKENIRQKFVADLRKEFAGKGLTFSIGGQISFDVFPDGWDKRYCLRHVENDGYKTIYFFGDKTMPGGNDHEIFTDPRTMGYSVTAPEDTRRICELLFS

[1] = target: T2, Mannose-6-phosphate isomerase (Homo sapiens, UniProt P34949); experiment: Inhibition of phosphomannose isomerase (unknown origin)
T2 sequence (P34949 whole entry): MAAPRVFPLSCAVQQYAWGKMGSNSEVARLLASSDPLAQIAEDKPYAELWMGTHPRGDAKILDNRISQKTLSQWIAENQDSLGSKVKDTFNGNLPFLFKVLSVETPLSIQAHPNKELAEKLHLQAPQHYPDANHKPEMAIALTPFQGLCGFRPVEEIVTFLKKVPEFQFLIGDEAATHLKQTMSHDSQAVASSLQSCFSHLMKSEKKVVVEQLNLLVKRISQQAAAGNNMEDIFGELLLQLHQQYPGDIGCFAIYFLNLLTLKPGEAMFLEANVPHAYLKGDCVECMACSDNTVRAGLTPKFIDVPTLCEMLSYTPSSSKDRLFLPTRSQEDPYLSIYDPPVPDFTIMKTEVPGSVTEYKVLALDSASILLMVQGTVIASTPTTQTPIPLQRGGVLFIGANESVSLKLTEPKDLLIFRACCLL

[2] = Permeability of the compound at donor pH 7.4 and acceptor pH 7.4 by PAMPA; assay type: ADME
Outline: (§1)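 PAMPA with the acceptor compartment at pH 7.4 and the donor at pH 5.0, 6.2 or 7.4. Permeability reported as ×10^-6 cm/s. Part of an in vitro ADME panel.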

[3] = Plasma protein binding in human at 10 uM by LC-MS analysis; assay type: ADME, cell-free; conditions: read-out: PPB (converted)
Outline: (§2)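 Read-out was % of compound bound in human or mouse plasma, each tested at 1 µM and 10 µM.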

[4] = Plasma protein binding in mouse at 10 uM by LC-MS analysis; assay type: ADME, cell-free; conditions: read-out: PPB (converted); outline: as §2
[5] = Permeability of the compound at donor pH 5.0 and acceptor pH 7.4 by PAMPA; assay type: ADME; outline: as §1
[6] = Metabolic stability in human liver microsomes measured at 1 uM after 1 hr at pH 7.4 by LC-MS/MS analysis in absence of NADPH; assay type: ADME; conditions: read-out: Stability
Outline: (§3)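 Stability of each analogue was reported as % of compound remaining. For liver microsomes this was after 1 hr, with runs with and without NADPH. For plasma this was after 3 hrs in plasma mixed 1:1 with 1× PBS, pH 7.4. Both human and mouse matrices were used.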

[7] = Aqueous solubility of the compound in pH 7.4 pION buffer by UV kinetic solubility method; assay type: physicochemical
Outline: (§4)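 Kinetic solubility in pION's buffer at pH 5.0, 6.2 or 7.4, reported in µg/ml. Part of an in vitro ADME panel.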

[8] = Cytotoxicity against human Fa2N-4 cells after 24 hrs by ATP-lite 1-step assay; assay type: cell-based; conditions: fa2n-4, 24 h, read-out: LC50 (the source's name)
[9] = Metabolic stability in human plasma assessed as compound remaining at 1:1 1 x pH7.4 PBS measured at 3 hrs by LC-MS/MS analysis; assay type: ADME, cell-free; conditions: pH 7.4, read-out: Stability; outline: as §3
[10] = Metabolic stability in human plasma assessed as compound remaining at 1 x pH7.4 PBS measured at 3 hrs by LC-MS/MS analysis; assay type: ADME, cell-free; conditions: pH 7.4, read-out: Stability; outline: as §3
[11] = Metabolic stability in mouse liver microsomes measured at 1 uM after 1 hr at pH 7.4 by LC-MS/MS analysis in absence of NADPH; assay type: ADME; conditions: read-out: Stability; outline: as §3
[12] = Metabolic stability in mouse liver microsomes measured at 1 uM after 1 hr at pH 7.4 by LC-MS/MS analysis; assay type: ADME; conditions: read-out: Stability; outline: as §3
[13] = Permeability of the compound at donor pH 6.2 and acceptor pH 7.4 by PAMPA; assay type: ADME; outline: as §1
[14] = Metabolic stability in mouse plasma assessed as compound remaining at 1 x pH7.4 PBS measured at 3 hrs by LC-MS/MS analysis; assay type: ADME, cell-free; conditions: pH 7.4, read-out: Stability; outline: as §3
[15] = Metabolic stability in mouse plasma assessed as compound remaining at 1:1 1 x pH7.4 PBS measured at 3 hrs by LC-MS/MS analysis; assay type: ADME, cell-free; conditions: pH 7.4, read-out: Stability; outline: as §3
[16] = Metabolic stability in human liver microsomes measured at 1 uM after 1 hr at pH 7.4 by LC-MS/MS analysis; assay type: ADME; conditions: read-out: Stability; outline: as §3
[17] = Aqueous solubility of the compound in pH 6.2 pION buffer by UV kinetic solubility method; assay type: physicochemical; outline: as §4
[18] = Plasma protein binding in human at 1 uM by LC-MS analysis; assay type: ADME, cell-free; conditions: read-out: PPB (converted); outline: as §2
[19] = Plasma protein binding in mouse at 1 uM by LC-MS analysis; assay type: ADME, cell-free; conditions: read-out: PPB (converted); outline: as §2
[20] = Aqueous solubility of the compound in pH 5 pION buffer by UV kinetic solubility method; assay type: physicochemical; outline: as §4
[21] = target: T3, Phosphoethanolamine/phosphocholine phosphatase (Homo sapiens, UniProt Q8TCT1); experiment: Inhibition of PHOSPHO1 phosphoethanolamine activity (unknown origin) assessed as amount of inorganic phosphate release after 30 mins
T3 sequence (Q8TCT1 whole entry): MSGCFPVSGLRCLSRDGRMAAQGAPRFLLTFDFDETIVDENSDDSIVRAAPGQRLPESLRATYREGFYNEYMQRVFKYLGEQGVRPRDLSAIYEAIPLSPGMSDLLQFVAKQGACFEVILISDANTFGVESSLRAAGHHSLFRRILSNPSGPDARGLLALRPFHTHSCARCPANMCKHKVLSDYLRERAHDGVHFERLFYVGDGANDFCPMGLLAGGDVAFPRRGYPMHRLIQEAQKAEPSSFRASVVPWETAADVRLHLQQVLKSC

## CN(C)c1ccc(-n2sc3ccccc3c2=O)cc1
Phosphomannomutase 2
  IC50: > 30 µM
[1]
  IC50: 8.4 µM

## COC(=O)c1cccc(-n2sc3ccccc3c2=O)c1
[2]
  permeability: 1300 ×10⁻⁶ cm/s
[3]
  fraction unbound at 10 µM: 0.427
[4]
  fraction unbound at 10 µM: 0.624
[5]
  permeability: 1294 ×10⁻⁶ cm/s
[6]
  remaining at 1 h, 1 µM: 31.5%
[7]
  solubility kinetic: 20.8 µg/mL (≈ 72.9 µM)
Phosphomannomutase 2
  IC50: 12 µM
[8]
  CC50: > 50 µM
[9]
  remaining at 3 h: 49.3%
[10]
  remaining at 3 h: 15.4%
[11]
  remaining at 1 h, 1 µM: 44.6%
[12]
  remaining at 1 h, 1 µM: 45.9%
[13]
  permeability: 1231 ×10⁻⁶ cm/s
[14]
  remaining at 3 h: 59.6%
[15]
  remaining at 3 h: 55.2%
[16]
  remaining at 1 h, 1 µM: 72.4%
[17]
  solubility kinetic: 18.9 µg/mL (≈ 66.2 µM)
[18]
  fraction unbound at 1 µM: 0.588
[19]
  fraction unbound at 1 µM: 0.52
[20]
  solubility kinetic: 12.6 µg/mL (≈ 44.2 µM)

## O=c1c2ccccc2sn1-c1ccc(Cl)c(S(=O)(=O)N2CCOCC2)c1
Phosphomannomutase 2
  IC50: 63 µM

## CN(C)S(=O)(=O)c1cccc(-n2sc3ccccc3c2=O)c1
[2]
  permeability: 777 ×10⁻⁶ cm/s
[3]
  fraction unbound at 10 µM: 0.435
[4]
  fraction unbound at 10 µM: 0.659
[5]
  permeability: 781 ×10⁻⁶ cm/s
[7]
  solubility kinetic: 23.8 µg/mL (≈ 71.2 µM)
[8]
  CC50: > 50 µM
[9]
  remaining at 3 h: 32.3%
[10]
  remaining at 3 h: 11.4%
[12]
  remaining at 1 h, 1 µM: 100%
[13]
  permeability: 817 ×10⁻⁶ cm/s
[14]
  remaining at 3 h: 65.3%
[15]
  remaining at 3 h: 40%
[16]
  remaining at 1 h, 1 µM: 72.4%
[17]
  solubility kinetic: 24.6 µg/mL (≈ 73.6 µM)
[19]
  fraction unbound at 1 µM: 0.644
[20]
  solubility kinetic: 23.4 µg/mL (≈ 70 µM)

## O=C(O)c1cccc(-n2sc3ccccc3c2=O)c1
[2]
  permeability: < 4.4 ×10⁻⁶ cm/s
[3]
  fraction unbound at 10 µM: 0.406
[4]
  fraction unbound at 10 µM: 0.699
[5]
  permeability: 157 ×10⁻⁶ cm/s
[7]
  solubility kinetic: > 27 µg/mL
[8]
  CC50: > 50 µM
[9]
  remaining at 3 h: 55.5%
[10]
  remaining at 3 h: 50.2%
[12]
  remaining at 1 h, 1 µM: 100%
[13]
  permeability: 18 ×10⁻⁶ cm/s
[14]
  remaining at 3 h: 100%
[15]
  remaining at 3 h: 71.2%
[16]
  remaining at 1 h, 1 µM: 100%
[17]
  solubility kinetic: > 27 µg/mL
[19]
  fraction unbound at 1 µM: 0.812
[20]
  solubility kinetic: > 27 µg/mL

## Cc1cccc(-n2sc3cc(F)ccc3c2=O)c1C
Phosphomannomutase 2
  IC50: > 20 µM
[21]
  IC50: 4.7 µM
[1]
  IC50: 9.9 µM

## CCN(CC)S(=O)(=O)c1cccc(-n2sc3ccccc3c2=O)c1
Phosphomannomutase 2
  IC50: > 100 µM
[1]
  IC50: > 50 µM

## O=c1c2ccc(F)cc2sn1-c1ccc(F)cc1
Phosphomannomutase 2
  IC50: > 50 µM
[21]
  IC50: > 10 µM
[1]
  IC50: 3.6 µM

## CCOC(=O)c1ccc(-n2sc3ccccc3c2=O)cc1
Phosphomannomutase 2
  IC50: > 50 µM
[1]
  IC50: 23 µM

## Cc1cccc(-n2sc3ccccc3c2=O)c1
Phosphomannomutase 2
  IC50: > 20 µM

## O=c1c2ccc(F)cc2sn1-c1ccccc1
Phosphomannomutase 2
  IC50: > 50 µM
[21]
  IC50: 0.79 µM
[1]
  IC50: 1.3 µM

From ChEMBL document CHEMBL3351720, “Design, synthesis and evaluation of benzoisothiazolones as selective inhibitors of PHOSPHO1” (Bioorg Med Chem Lett, 2014)
